Compound activity as filed in PubChem.
CAL PDZ FP-1 = blocks peptide binding to human CAL PDZ domain. Q9HD26. purified CAL PDZ, TMR-peptide fluorescence polarization, 1 h. inhibition, % at 20 µM. 330,000 tested, 0.02% active. AID 504414;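 active means highest replicate inhibition of at least 40%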;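 further: plate controls were DMSO neutral control wells for no effect and unlabeled competitor peptide control wells for full effect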
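System: tagged CAL PDZ domain. Schedule: 1 h room-temperature incubation prior to read. Signal: fluorescence polarization (mP). Measure: percent inhibition from loss of millipolarization.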
dFosB activator = mouse delta FosB homodimer activation; P13346; purified delta FosB, TAMRA-CDK5 oligo fluorescence polarization; percent of positive-control signal above neutral wells; activation, % at 25 µM; 340,000 tested, 0.99% active; AID 493131;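 active means mean activation above about 17%, with every replicate also reaching it, limit read from the data, passing the limit was not always enough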
Target sequence (P13346 whole entry, looked up): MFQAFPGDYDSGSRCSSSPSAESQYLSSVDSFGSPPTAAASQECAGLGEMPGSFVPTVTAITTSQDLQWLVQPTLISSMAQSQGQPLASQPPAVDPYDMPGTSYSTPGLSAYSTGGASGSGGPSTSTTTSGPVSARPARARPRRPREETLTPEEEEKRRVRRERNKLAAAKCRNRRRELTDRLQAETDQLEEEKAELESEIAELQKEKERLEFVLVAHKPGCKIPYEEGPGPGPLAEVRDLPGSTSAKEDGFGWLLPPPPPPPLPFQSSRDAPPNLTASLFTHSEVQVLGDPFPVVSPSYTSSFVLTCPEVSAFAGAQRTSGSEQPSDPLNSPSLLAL
CAL PDZ FP-2 = inhibitors of human CAL PDZ peptide binding | 300,000 tested, 0.92% active | purified CAL PDZ, TMR-peptide fluorescence polarization, 1 h | AID 602252 | inhibition, % at 24.9 µM | Q9HD26;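 active means mean inhibition of at least 30% with at least half of replicates also reaching 30%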;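 further: 0% = DMSO neutral control and 100% = excess unlabeled competitor peptide PRC23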
CDK5 inh = blocks human CDK5/p35 kinase activity | inhibition, % at 10 µM | 330,000 tested, 0.01% active | Recombinant CDK5/p35, ADP-Glo luminescence, 60 min | AID 488839 | Q00535+Q15078;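 active means highest replicate inhibition of at least 50% and at least 75% of replicates reaching 50%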;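 further: plate controls were DMSO neutral control for no effect and GW8510 at 10 µM for full effect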
Statin myotox sup = suppressors of simvastatin-induced myotoxicity in C2C12 myotubes | ATP luminescence, 48 h; scaled: DMSO 0, geranylgeraniol control 100 | rescue of ATP level, % at 7.49 µM | 330,000 tested, 0.78% active | AID 602340;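 active means mean ATP rescue above about 67%, or every replicate alone reaching that limit, limit read from the data, passing the limit was not always enough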;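 further: myotubes were challenged with 10 µM simvastatin during compound exposure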
S100A4 MyoIIA = inhibitors of human S100A4 binding to myosin IIA peptide. P26447. S100A4/TAMRA-MyoIIA peptide fluorescence polarization. inhibition, % at 10.7 µM. 360,000 tested, 0.14% active;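 active means mean inhibition of at least 70% across replicates, with every replicate also reaching that level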
Target sequence (P26447 whole entry, looked up): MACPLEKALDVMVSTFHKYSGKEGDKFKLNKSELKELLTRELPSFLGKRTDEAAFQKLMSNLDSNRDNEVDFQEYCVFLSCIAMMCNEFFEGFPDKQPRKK
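incubation = readout 5 min after mixing, signal stable up to 60 min | system = S100A4 monomer protein | buffer or medium = HEPES pH 7.2 with CaCl2, KCl, NaCl, DTT, Triton | benchmarks = neutral control DMSO, positive control TFP | also added = fluorescent myosin IIA peptide, 5 nM | compound dosing = one concentration per compound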
* marks the source's active call; other numbers are inactive results; / = no result given; + = active, no number. This is a sample that favours compounds with a hit; in the whole collection about 2% have one here.

SMILES | CAL PDZ FP-1 | dFosB activator | CAL PDZ FP-2 | CDK5 inh | Statin myotox sup | S100A4 MyoIIA
CCC(=O)N(C)C[C@@H]1Oc2ncc(C#CCC3CCCC3)cc2C(=O)N([C@H](C)CO)C[C@H]1C | / | / | / | / | 1 | 9
CC1(C)CNC(=O)c2sc(NC(=O)CN3CCOCC3)nc2C1 | 0 | 5 | 0 | 1 | 108* | /
COc1cccc2c1C(=O)c1c(O)c3c(c(O)c1C2=O)CC(O)(C(C)=O)CC3OC1CC(O)C(O)C(C)O1 (stereo not given) | 11 | -328 | -1 | 2 | / | +
COC(=O)C1=C(C)N(Cc2ccccc2)C(=S)N[C@H]1c1cccc(F)c1 | 0 | 8 | -3 | -1 | 5 | 0
COc1cc(/C=C(\C#N)C(N)=O)ccc1OCc1c(C)no[n+]1[O-] | 1 | 4 | -8 | 0 | / | 3
CCCN1CCN(CCCNC(=S)Nc2ccc3nc(N4CCN(CC)CC4)cc(C)c3c2)CC1 | 1 | 8 | 8 | -1 | -12 | -6
O=C1c2cccc3cccc(c23)C(=O)N1Cc1cccnc1 | -1 | 12 | -2 | 1 | / | 4
O=C(CC(c1ccccc1)c1ccccc1)Nc1ccncc1 | -3 | -4 | 81* | -2 | -3 | -1
CCCCNC(=O)CCc1c(C)nc2nc(-c3cc(OC)cc(OC)c3)nn2c1C | -2 | 2 | -22 | -1 | / | /
C=CCSc1nnc(-c2cccc3ccccc23)o1 | 0 | -2 | -1 | 0 | 2 | -2
COC(=O)CN1C(=O)S/C(=C/c2ccc(N3CCCCC3)o2)C1=O | 0 | 2 | -2 | -4 | 31 | /
NCC1CC2c3ccccc3C1c1ccccc12 (stereo not given) | / | -2 | 92* | 0 | 8 | -3
O=C(NCc1ccccc1Cl)c1cnccn1 | -1 | 3 | 0 | 0 | 67* | /
Cc1ccc(NC(=O)c2cc(C)nc3ccccc23)c(Br)c1 | 0 | 1 | / | 1 | -6 | -3
CC(Sc1nnnn1C)C(=O)Nc1ccc2c(c1)OCCO2 (stereo not given) | -1 | -2 | 44* | -2 | / | -3
Cc1cccc(Nc2nc(N)c([N+](=O)[O-])c(NCCO)n2)c1 | -1 | 0 | 47* | 18 | 1 | -1
O=C(COC(=O)c1ccc[nH]c1=O)NCC1CCCO1 (stereo not given) | 0 | 1 | 56* | 0 | 6 | /
CO[C@H]1CN(C)C(=O)c2ccc(NS(=O)(=O)c3ccccc3)cc2OC[C@H](C)N(Cc2cccnc2)C[C@@H]1C | / | / | / | / | 6 | 79*
CCS(=O)(=O)N1N=C(c2ccc(NS(C)(=O)=O)cc2)CC1c1ccccc1 (stereo not given) | -3 | 46* | -1 | 1 | / | /
CCOc1ccccc1NC(=O)c1ccccc1N(C)S(C)(=O)=O | 0 | -4 | 2 | 0 | 151* | /
CC(=O)Nc1cc(-c2ccc(S(C)(=O)=O)cc2)cn2c(-c3ccc(F)cc3)cnc12 | / | / | / | / | 6 | -13
CN(C)CCCNc1nc(N)c([N+](=O)[O-])c(NCCO)n1 | 0 | -2 | -7 | 1 | 87* | -4
CC(C)[C@H](NC(=O)c1ccco1)C(=O)OCC(=O)Nc1cccc(F)c1 | -1 | -8 | 69* | 1 | / | -5
COc1ccc(OCC(O)CNC(=O)Nc2ccc(C(C)(C)C)cc2)cc1 (stereo not given) | -1 | -1 | -5 | -2 | -32 | 6
O=c1cc(-c2ccccc2F)nc(-c2ccccc2F)o1 | -2 | -3 | 34* | 1 | / | -4
CCOC(=O)c1cn(CC)c2cc3c(cc2c1=O)OCO3 | 1 | -2 | 4 | 2 | 1 | 1
CN(C)CCCN1C(=O)c2cc3ccccc3cc2C1=O | 1 | 12 | 10 | 0 | -11 | -8
CCCc1c(C)nc(N2CCN(c3ccccc3OC)CC2)[nH]c1=O | -3 | 1 | 55* | -2 | -5 | 4
